Data: ChEMBL document CHEMBL3044755, “5-Methyl-1,2,3-thiadiazoles synthesized via ugi reaction and their fungicidal and antiviral activities” (J Agric Food Chem, 2010)

Columns and labels:
Format in all cases: functional
Fusarium graminearum = assay: Fungicidal activity against Fusarium graminearum at 50 ug/ml by growth inhibition method; settings: read-out: GI
How it was run: (§1)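 Mycelial growth inhibition on potato dextrose agar. The panel covered Alternaria solani, Botrytis cinerea, Cercospora arachidicola, C. beticola, Colletotrichum lagenarium, Fusarium oxysporum, Gibberella zeae, Puccinia triticina, Phytophthora infestans, Physalospora piricola, Pellicularia sasakii and Rhizoctonia solani.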

Mycosphaerella arachidis = assay: Fungicidal activity against Mycosphaerella arachidis at 50 ug/ml by growth inhibition method; settings: read-out: GI; how it was run: as §1
Alternaria solani = assay: Fungicidal activity against Alternaria solani at 50 ug/ml by growth inhibition method; settings: read-out: GI; how it was run: as §1
Colletotrichum lagenaria = assay: Fungicidal activity against Colletotrichum lagenaria at 50 ug/ml by growth inhibition method; settings: read-out: GI; how it was run: as §1
Puccinia triticina = assay: Fungicidal activity against Puccinia triticina at 50 ug/ml by growth inhibition method; settings: read-out: GI; how it was run: as §1
Rhizoctonia solani = assay: Fungicidal activity against Rhizoctonia solani at 50 ug/ml by growth inhibition method; settings: read-out: GI; how it was run: as §1
Tobacco mosaic virus [1] = assay: In vitro antiviral activity against Tobacco mosaic virus (TMV) infected tobacco leaves at 500 ug/ml
Tobacco mosaic virus [2] = assay: In vitro antiviral activity against Tobacco mosaic virus (TMV) infected tobacco leaves at 100 ug/ml
[3] = test system: Botryosphaeria berengeriana; assay: Fungicidal activity against Botryosphaeria berengeriana at 50 ug/ml by growth inhibition method; settings: read-out: GI; how it was run: as §1
Phytophthora infestans = assay: Fungicidal activity against Phytophthora infestans at 50 ug/ml by growth inhibition method; settings: read-out: GI; how it was run: as §1
Cercospora beticola = assay: Fungicidal activity against Cercospora beticola at 50 ug/ml by growth inhibition method; settings: read-out: GI; how it was run: as §1
Thanatephorus cucumeris = assay: Fungicidal activity against Thanatephorus cucumeris at 50 ug/ml by growth inhibition method; settings: read-out: GI; how it was run: as §1

Row | Compound | inhibition of growth at 50 µg/mL (Fusarium graminearum) [%] | inhibition of growth at 50 µg/mL (Mycosphaerella arachidis) [%] | inhibition of growth at 50 µg/mL (Alternaria solani) [%] | inhibition of growth at 50 µg/mL (Colletotrichum lagenaria) [%] | inhibition of growth at 50 µg/mL (Puccinia triticina) [%] | inhibition of growth at 50 µg/mL (Rhizoctonia solani) [%] | inhibition at 500 µg/mL (Tobacco mosaic virus [1]) [%] | inhibition at 100 µg/mL (Tobacco mosaic virus [2]) [%] | inhibition of growth at 50 µg/mL [3] [%] | inhibition of growth at 50 µg/mL (Phytophthora infestans) [%] | inhibition of growth at 50 µg/mL (Cercospora beticola) [%] | inhibition of growth at 50 µg/mL (Thanatephorus cucumeris) [%]
1 | Cc1ccc(N(C(=O)c2nnsc2C)C(C(=O)NC(C)C)c2cccc(F)c2)cc1F (stereo unspecified) | 5 | 27 | 44 | 57 | 0 | 43 | 30 | 50 | 0 | 19 | 25 | 0
2 | Cc1ccc(N(C(=O)c2nnsc2C)C(C(=O)NC(C)C)c2ccc(C(F)(F)F)cc2)cc1F (stereo unspecified) | 0 | 0 | 0 | 0 | 0 | 15 | 45 | 14 | 0 | 25 | 25 | 11
3 | Cc1ccc(N(C(=O)c2nnsc2C)C(C(=O)NC(C)C)c2cccc(C(F)(F)F)c2)cc1F (stereo unspecified) | 36 | 27 | 0 | 14 | 14 | 22 | 51 | 19 | 8 | 0 | 25 | 4
4 | Cc1ccc(C(C(=O)NC(C)C)N(C(=O)c2nnsc2C)c2ccc(C)c(F)c2)cc1 (stereo unspecified) | 0 | 45 | 31 | 29 | 14 | 37 | 31 | 7 | 0 | 13 | 25 | 11
5 | Cc1ccc(N(C(=O)c2nnsc2C)C(C(=O)NC(C)C)c2ccc(Cl)cc2)cc1F (stereo unspecified) | 0 | 0 | 38 | 14 | 0 | 15 | 12 | 20 | 0 | 38 | 13 | 28
6 | Cc1ccc(N(C(=O)c2nnsc2C)C(C(=O)NC(C)C)c2cccc(Cl)c2)cc1F (stereo unspecified) | 0 | 0 | 0 | 0 | 0 | 22 | 66 | 32 | 0 | 0 | 13 | 4
7 | Cc1ccc(N(C(=O)c2nnsc2C)C(C(=O)NC(C)C)c2ccccc2Cl)cc1F (stereo unspecified) | 0 | 0 | 0 | 14 | 0 | 0 | 17 | 23 | 0 | 25 | 0 | 0
8 | Cc1ccc(N(C(=O)c2nnsc2C)C(C(=O)NC(C)C)c2ccc(F)cc2)cc1F (stereo unspecified) | 27 | 0 | 0 | 0 | 0 | 22 | 51 | 18 | 0 | 0 | 25 | 0
